{"source": "paper PMC5322940", "about": "(Cell, 2016)", "biological_target": "CB1 protein (Homo sapiens, UniProt P21554, D324T/DEL307-313/E273K/E323T/H320Y/I317L/I319V/INS325[…]/K326D/Q314A/Q328R/R331I/R340E/S316A/T210A/T283V/T321G/T330A/V329G)", "experiment": "Affinity mass spectrometry analysis of AM6538", "format": "binding", "conditions": "CB1 protein co-purified with AM6538", "outline": "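CB1–flavodoxin fusion expressed in HEK293F and purified in DDM/CHS. Membranes took up 20 µM test compound (3 h, 4 °C), then iodoacetamide; wash and elution buffers also carried test compound. Co-purified complex was desalted on G-25 to strip free ligand. About 1 µg was ultrafiltered (30 kDa cutoff, 13,000 g, 10 min, 4 °C) in 150 mM ammonium acetate, 0.02% DDM, 0.004% CHS; retained complex collected.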", "data": [{"smiles": "Cc1c(C(=O)NN2CCCCC2)nn(-c2ccc(Cl)cc2Cl)c1-c1ccc(C#CCCO[N+](=O)[O-])cc1", "note": "[AM6538, 4-(4-(1-(2,4-dichlorophenyl)-4-methyl-3-(piperidin-1-ylcarbamoyl)-1H-pyrazol-5-yl)phenyl)but-3-yn-1-yl nitrate]", "values": [{"measurement": "Covalent modification of CB1 cysteine residues", "value": "no evidence of covalent modification"}]}]}
